Test results: ChEMBL document CHEMBL5724801, “EUbOPEN Chemogenomics Library - Multiplex” (2024)
Where “and” joins values, the source holds several entries; their conditions need not be identical. Identical values can stand only once. Non-standard residues stand in square brackets, D forms with d. Residues, ends and D or L forms follow the SMILES beside them.

Test system: HEK-293T
Assay: Multiplex assay against HEK293T
Type: toxicity, cell-based
Details: human
Outline: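 Live cells were stained at seeding with Hoechst33342, BioTracker Green Microtubule Cytoskeleton Dye, MitoTracker Red and Annexin V Alexa Fluor 680. Following compound addition, they were imaged on a CQ1 microscope at 37°C and 5% CO2 and gated by CellPathfinder machine learning into Hoechst high-intensity objects or normal cells, with normal cells split into healthy, pyknosed or fragmented nuclei and pyknosed cells into mitotic or apoptotic. Tubulin, mitochondrial-mass and membrane-permeability phenotypes are per cents of healthy-nucleus cells.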

[1] = 12 h, 1 µM, compound concentration 1 uM
[2] = 12 h, 10 µM, compound concentration 10 uM
[3] = 24 h, 1 µM, compound concentration 1 uM
[4] = 24 h, 10 µM, compound concentration 10 uM
[5] = 48 h, 1 µM, compound concentration 1 uM
[6] = 48 h, 10 µM, compound concentration 10 uM

## CCC(=O)OCC(=O)[C@@]1(OC(=O)CC)[C@@H](C)C[C@H]2[C@@H]3CCC4=CC(=O)C=C[C@]4(C)[C@@]3(Cl)[C@@H](O)C[C@@]21C [BECLOMETHASONE DIPROPIONATE]
[1]
  Population Apoptotic (%): 43% and 47%
  Population Fragmented Nuclei (%): 8% and 5%
  Population Healthy Nuclei (%): 75% and 74%
  Population Hoechst High Intensity Objects (%): 7% and 4%
  Population Membrane Permeable-Phenotype (%): 0%
  Population Mitochondria Different-Phenotype (%): 60% and 75%
  Population Mitotic Cells (%): 56% and 52%
  Population Normal (%): 92% and 95%
  Population Pyknosed Nuclei (%): 15% and 19%
  Population Tubulin-Different-Phenotype (%): 48% and 42%
  Total Cell Count: 388 and 356
[2]
  Population Apoptotic (%): 60% and 68%
  Population Fragmented Nuclei (%): 8% and 6%
  Population Healthy Nuclei (%): 66%
  Population Hoechst High Intensity Objects (%): 14% and 16%
  Population Membrane Permeable-Phenotype (%): 0%
  Population Mitochondria Different-Phenotype (%): 87% and 93%
  Population Mitotic Cells (%): 39% and 31%
  Population Normal (%): 85% and 83%
  Population Pyknosed Nuclei (%): 25% and 27%
  Population Tubulin-Different-Phenotype (%): 65% and 35%
  Total Cell Count: 236 and 252
[3]
  Population Apoptotic (%): 32% and 43%
  Population Fragmented Nuclei (%): 7%
  Population Healthy Nuclei (%): 81%
  Population Hoechst High Intensity Objects (%): 4% and 5%
  Population Membrane Permeable-Phenotype (%): 0%
  Population Mitochondria Different-Phenotype (%): 40% and 52%
  Population Mitotic Cells (%): 67% and 56%
  Population Normal (%): 95% and 94%
  Population Pyknosed Nuclei (%): 11%
  Population Tubulin-Different-Phenotype (%): 31% and 18%
  Total Cell Count: 507 and 446
[4]
  Population Apoptotic (%): 56% and 62%
  Population Fragmented Nuclei (%): 13% and 5%
  Population Healthy Nuclei (%): 65% and 71%
  Population Hoechst High Intensity Objects (%): 11% and 9%
  Population Membrane Permeable-Phenotype (%): 0%
  Population Mitochondria Different-Phenotype (%): 89% and 97%
  Population Mitotic Cells (%): 44% and 37%
  Population Normal (%): 88% and 90%
  Population Pyknosed Nuclei (%): 21% and 23%
  Population Tubulin-Different-Phenotype (%): 73% and 43%
  Total Cell Count: 270 and 243
[5]
  Population Apoptotic (%): 30% and 31%
  Population Fragmented Nuclei (%): 11% and 12%
  Population Healthy Nuclei (%): 78% and 79%
  Population Hoechst High Intensity Objects (%): 4% and 3%
  Population Membrane Permeable-Phenotype (%): 0%
  Population Mitochondria Different-Phenotype (%): 28% and 32%
  Population Mitotic Cells (%): 69% and 68%
  Population Normal (%): 95% and 96%
  Population Pyknosed Nuclei (%): 9% and 8%
  Population Tubulin-Different-Phenotype (%): 18% and 17%
  Total Cell Count: 742 and 655
[6]
  Population Apoptotic (%): 67% and 65%
  Population Fragmented Nuclei (%): 14% and 12%
  Population Healthy Nuclei (%): 72%
  Population Hoechst High Intensity Objects (%): 5%
  Population Membrane Permeable-Phenotype (%): 0%
  Population Mitochondria Different-Phenotype (%): 72% and 90%
  Population Mitotic Cells (%): 32% and 34%
  Population Normal (%): 94%
  Population Pyknosed Nuclei (%): 13% and 15%
  Population Tubulin-Different-Phenotype (%): 43% and 62%
  Total Cell Count: 347 and 283

## CC(C)C[C@@H]1NC(=O)[C@@H](C(C)C)NC(=O)[C@@H]2CCCN2C(=O)[C@@H](CC(=O)O)NC(=O)[C@@H](Cc2c[nH]c3ccccc23)NC1=O [BQ-123] (cyclo(L[dW][dD]P[dV]))
[1]
  Population Apoptotic (%): 46%
  Population Fragmented Nuclei (%): 7% and 5%
  Population Healthy Nuclei (%): 80% and 82%
  Population Hoechst High Intensity Objects (%): 4% and 7%
  Population Membrane Permeable-Phenotype (%): 0%
  Population Mitochondria Different-Phenotype (%): 39% and 59%
  Population Mitotic Cells (%): 53%
  Population Normal (%): 95% and 92%
  Population Pyknosed Nuclei (%): 11%
  Population Tubulin-Different-Phenotype (%): 32% and 19%
  Total Cell Count: 376 and 392
[2]
  Population Apoptotic (%): 30% and 71%
  Population Fragmented Nuclei (%): 7% and 5%
  Population Healthy Nuclei (%): 78%
  Population Hoechst High Intensity Objects (%): 7% and 11%
  Population Membrane Permeable-Phenotype (%): 0%
  Population Mitochondria Different-Phenotype (%): 48% and 65%
  Population Mitotic Cells (%): 69% and 28%
  Population Normal (%): 92% and 88%
  Population Pyknosed Nuclei (%): 14% and 16%
  Population Tubulin-Different-Phenotype (%): 31% and 22%
  Total Cell Count: 387 and 265
[3]
  Population Apoptotic (%): 26% and 40%
  Population Fragmented Nuclei (%): 10% and 7%
  Population Healthy Nuclei (%): 79% and 82%
  Population Hoechst High Intensity Objects (%): 3% and 5%
  Population Membrane Permeable-Phenotype (%): 0%
  Population Mitochondria Different-Phenotype (%): 27% and 35%
  Population Mitotic Cells (%): 73% and 59%
  Population Normal (%): 96% and 94%
  Population Pyknosed Nuclei (%): 9%
  Population Tubulin-Different-Phenotype (%): 21% and 14%
  Total Cell Count: 497 and 538
[4]
  Population Apoptotic (%): 25% and 57%
  Population Fragmented Nuclei (%): 11% and 8%
  Population Healthy Nuclei (%): 77% and 78%
  Population Hoechst High Intensity Objects (%): 6% and 7%
  Population Membrane Permeable-Phenotype (%): 0%
  Population Mitochondria Different-Phenotype (%): 31% and 50%
  Population Mitotic Cells (%): 75% and 42%
  Population Normal (%): 93% and 92%
  Population Pyknosed Nuclei (%): 11% and 12%
  Population Tubulin-Different-Phenotype (%): 24% and 18%
  Total Cell Count: 511 and 302
[5]
  Population Apoptotic (%): 21% and 24%
  Population Fragmented Nuclei (%): 11%
  Population Healthy Nuclei (%): 79% and 81%
  Population Hoechst High Intensity Objects (%): 3% and 5%
  Population Membrane Permeable-Phenotype (%): 0% and 1%
  Population Mitochondria Different-Phenotype (%): 22% and 18%
  Population Mitotic Cells (%): 78% and 75%
  Population Normal (%): 96% and 94%
  Population Pyknosed Nuclei (%): 9% and 7%
  Population Tubulin-Different-Phenotype (%): 15% and 10%
  Total Cell Count: 719 and 777
[6]
  Population Apoptotic (%): 25% and 40%
  Population Fragmented Nuclei (%): 16% and 11%
  Population Healthy Nuclei (%): 77% and 80%
  Population Hoechst High Intensity Objects (%): 3%
  Population Membrane Permeable-Phenotype (%): 1% and 0%
  Population Mitochondria Different-Phenotype (%): 21% and 29%
  Population Mitotic Cells (%): 75% and 59%
  Population Normal (%): 96%
  Population Pyknosed Nuclei (%): 6% and 8%
  Population Tubulin-Different-Phenotype (%): 15% and 16%
  Total Cell Count: 756 and 477

## O=c1ccc2ccc(OCCCCN3CCN(c4cccc5sccc45)CC3)cc2[nH]1 [BREXPIPRAZOLE]
[1]
  Population Apoptotic (%): 44% and 42%
  Population Fragmented Nuclei (%): 6% and 5%
  Population Healthy Nuclei (%): 77% and 80%
  Population Hoechst High Intensity Objects (%): 6%
  Population Membrane Permeable-Phenotype (%): 0%
  Population Mitochondria Different-Phenotype (%): 67% and 69%
  Population Mitotic Cells (%): 55% and 57%
  Population Normal (%): 93%
  Population Pyknosed Nuclei (%): 15% and 14%
  Population Tubulin-Different-Phenotype (%): 51% and 47%
  Total Cell Count: 392 and 354
[2]
  Population Apoptotic (%): 82% and 85%
  Population Fragmented Nuclei (%): 17% and 10%
  Population Healthy Nuclei (%): 43% and 66%
  Population Hoechst High Intensity Objects (%): 66% and 41%
  Population Membrane Permeable-Phenotype (%): 0%
  Population Mitochondria Different-Phenotype (%): 97% and 100%
  Population Mitotic Cells (%): 17% and 14%
  Population Normal (%): 33% and 59%
  Population Pyknosed Nuclei (%): 38% and 23%
  Population Tubulin-Different-Phenotype (%): 81% and 62%
  Total Cell Count: 299 and 200
[3]
  Population Apoptotic (%): 41% and 42%
  Population Fragmented Nuclei (%): 10% and 4%
  Population Healthy Nuclei (%): 73% and 87%
  Population Hoechst High Intensity Objects (%): 8% and 2%
  Population Membrane Permeable-Phenotype (%): 0%
  Population Mitochondria Different-Phenotype (%): 51% and 52%
  Population Mitotic Cells (%): 58% and 57%
  Population Normal (%): 91% and 97%
  Population Pyknosed Nuclei (%): 16% and 7%
  Population Tubulin-Different-Phenotype (%): 36% and 35%
  Total Cell Count: 501 and 449
[4]
  Population Apoptotic (%): 91% and 89%
  Population Fragmented Nuclei (%): 12% and 10%
  Population Healthy Nuclei (%): 37% and 59%
  Population Hoechst High Intensity Objects (%): 68% and 46%
  Population Membrane Permeable-Phenotype (%): 0%
  Population Mitochondria Different-Phenotype (%): 100% and 98%
  Population Mitotic Cells (%): 8% and 10%
  Population Normal (%): 31% and 53%
  Population Pyknosed Nuclei (%): 50% and 30%
  Population Tubulin-Different-Phenotype (%): 66% and 57%
  Total Cell Count: 284 and 180
[5]
  Population Apoptotic (%): 49% and 48%
  Population Fragmented Nuclei (%): 9% and 12%
  Population Healthy Nuclei (%): 80% and 79%
  Population Hoechst High Intensity Objects (%): 5% and 3%
  Population Membrane Permeable-Phenotype (%): 0% and 1%
  Population Mitochondria Different-Phenotype (%): 47% and 36%
  Population Mitotic Cells (%): 50% and 51%
  Population Normal (%): 94% and 96%
  Population Pyknosed Nuclei (%): 10% and 7%
  Population Tubulin-Different-Phenotype (%): 28% and 26%
  Total Cell Count: 679 and 644
[6]
  Population Apoptotic (%): 93% and 89%
  Population Fragmented Nuclei (%): 19% and 14%
  Population Healthy Nuclei (%): 30% and 50%
  Population Hoechst High Intensity Objects (%): 67% and 52%
  Population Membrane Permeable-Phenotype (%): 0%
  Population Mitochondria Different-Phenotype (%): 96% and 97%
  Population Mitotic Cells (%): 6% and 10%
  Population Normal (%): 32% and 47%
  Population Pyknosed Nuclei (%): 50% and 34%
  Population Tubulin-Different-Phenotype (%): 51% and 82%
  Total Cell Count: 269 and 170
